A selection: hits, their analogues and other compounds. The true share with any hit is near 1.6%.
HSV augment = increases HSV replication in cells; AID 1956; maximum fold increase; HSV replication augmentation in cells, fold increase; 0.005% of 220,000 active; in the data active means maximum fold increase above about 1.5; inconclusive means no clear call, values can overlap the other calls; tested in PC3 cells
PKD1 kinase inh = inhibitors of human PKD1 kinase; Q15139; PKD1 kinase fluorescence polarization assay; inhibition, % (concentration not given with the values); 0.056% of 200,000 active; AID 797; in the data active means inhibition above about 50%
ABCG2 block = blocks JC-1 efflux by human ABCG2 transporter; Q9UNQ0; IgMXP3 cells, flow cytometry; inhibition, % at 6.6 µM; 0.1% of 190,000 active; AID 1325;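 active means inhibition above 80%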
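Test system: ABCG2 IgMXP3 and barcoded ABCB1 CCRF-Adr cell mix; Schedule: cells with compound and JC-1, 10 min at 25 °C, rotating, no wash; Technique: flow cytometry of retained JC-1 fluorescence; Measure: % inhibition of efflux relative to nicardipine and DMSO; Controls: nicardipine high and DMSO low controls.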
ABCB1 inh = inhibitors of human ABCB1 transporter, ABCG2 counter-screen; CCRF-Adr cells, JC-1 efflux, flow cytometry; P08183; 0.067% of 190,000 active; AID 1326; inhibition, % at 6.6 µM; in the data active means inhibition above about 40%;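 further: higher value means more JC-1 retained so stronger ABCB1 efflux block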
PHOSPHO1 inh = PHOSPHO1 (human) inhibition; recombinant PHOSPHO1, absorbance phosphatase assay; AID 1565; inhibition, % at 13.3 µM; 1.1% of 290,000 active; in the data active means inhibition above about 60%
Target sequence (Q8TCT1 whole entry, looked up): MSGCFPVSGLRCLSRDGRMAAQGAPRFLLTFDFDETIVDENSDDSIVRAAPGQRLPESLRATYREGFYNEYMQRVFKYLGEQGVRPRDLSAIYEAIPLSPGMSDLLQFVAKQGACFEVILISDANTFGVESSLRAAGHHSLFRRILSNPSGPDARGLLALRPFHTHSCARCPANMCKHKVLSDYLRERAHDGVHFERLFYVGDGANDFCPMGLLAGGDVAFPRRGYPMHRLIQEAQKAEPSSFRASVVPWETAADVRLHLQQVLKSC
p47phox inh = p47phox (human) inhibition; inhibition, % at 24.7 µM; p47phox/p22phox peptide binding, fluorescence polarization, 2 h; 0.53% of 220,000 active;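 active means inhibition above about 30%, limit read from the data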
Target sequence (P14598 whole entry, looked up): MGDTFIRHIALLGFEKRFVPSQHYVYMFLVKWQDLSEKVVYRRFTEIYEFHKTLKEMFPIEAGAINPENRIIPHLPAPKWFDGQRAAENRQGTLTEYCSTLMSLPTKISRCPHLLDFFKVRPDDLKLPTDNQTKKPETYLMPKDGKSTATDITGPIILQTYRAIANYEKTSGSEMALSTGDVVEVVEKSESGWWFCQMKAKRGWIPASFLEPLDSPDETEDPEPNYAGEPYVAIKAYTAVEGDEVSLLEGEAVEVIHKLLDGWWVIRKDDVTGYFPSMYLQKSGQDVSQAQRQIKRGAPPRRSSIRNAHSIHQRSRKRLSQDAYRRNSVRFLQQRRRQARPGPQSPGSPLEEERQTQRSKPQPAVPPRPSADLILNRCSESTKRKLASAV
Each line names hits and unclear results; the compound was inactive in the other large screens.

COc1ccc(CCC(C)Nc2ccc(F)cc2)cc1 (stereo not drawn)	none
O=C(Nc1cccc(-c2nc3ncccc3o2)c1)c1sc2ccccc2c1Cl	p47phox inh 66.7
CCOc1ccc2nc(SCC(=O)N(C)C3CCS(=O)(=O)C3)[nH]c2c1 (stereo not drawn)	PHOSPHO1 inh 100
COc1cc(SC)ccc1C(=O)NCc1ccccc1	p47phox inh 76.8
Cc1ccc(-c2nc(N)s[n+]2-c2ccccc2)cc1	p47phox inh 93
N#CC1=C2SCN(Cc3ccco3)CN2C(=O)CC1c1cccc2ccccc12 (stereo not drawn)	none
CCCc1c(C)nc2ccc(OC)cc2c1SCCC(=O)O	none
N#Cc1cc2c([nH]c1=S)CCCCCC2	PHOSPHO1 inh 93
CCCn1cnc2c(N)c(C)c(C)cc21	PHOSPHO1 inh 73
Cc1cc(C)c2nc(N3C(=O)C(O)=C(C(=O)c4ccco4)C3c3ccco3)sc2c1 (stereo not drawn)	none (no result: HSV augment, PKD1 kinase inh, ABCG2 block, ABCB1 inh, p47phox inh)
CCCSc1nc(C)c(-c2csc(C(C#N)=C3CCCC3)n2)cc1C#N	PHOSPHO1 inh 74.3
COC(=O)c1ccc(CN2C(=O)c3ccccc3S2(=O)=O)cc1	none
CCOC(=O)c1nn(-c2ccccc2C)c(=O)c2c(N)scc12	none
CCn1c(-c2ccc3[nH]c(C)c(C)c3c2)n[nH]c1=S	PHOSPHO1 inh 93.5
C=CC[n+]1c(-c2ccc(OCC)cc2)csc1NNC(=O)Nc1ccccc1	PHOSPHO1 inh 61.3
CC(NC(=O)CSc1nnc(CC(=O)Nc2ccc(Cl)c(Cl)c2)n1C)c1ccccc1 (stereo not drawn)	PHOSPHO1 inh 95.4
CC(C)c1ccc2c(c1)[C@H]1OCC[C@H]1[C@@H](c1cccs1)N2	none
COc1ccc(NC(=O)CCS(=O)(=O)c2cccc3nonc23)c(OC)c1	p47phox inh 79.6
CCC(C(=O)NC1CCCCC1)n1nc(C)c2c(C)n(-c3ccccc3)nc2c1=O (stereo not drawn)	none (no result: HSV augment, PKD1 kinase inh, ABCG2 block, ABCB1 inh, p47phox inh)
Cc1cccc(N(CC(=O)NCc2ccco2)C(=O)CCC(=O)Nc2ccccn2)c1C	none (no result: HSV augment, PKD1 kinase inh, ABCG2 block, ABCB1 inh, p47phox inh)
O=C(O)COc1ccc(/C=N/NC(=O)/C(=C/C=C/c2ccccc2)NC(=O)c2ccccc2)cc1	none (no result: HSV augment, PKD1 kinase inh, ABCG2 block, ABCB1 inh, p47phox inh)
Cc1cnc(C(=O)Oc2c(C)ccc(C)c2C)cn1	PHOSPHO1 inh 140.9
Cc1ccc(C(=O)NCc2ccccn2)cc1Cl	PHOSPHO1 inh 60
C=Cc1c(C)c2cc3[nH]c(cc4nc(cc5nc(cc1[nH]2)C(C)=C5CCC(=O)O)C(CCC(=O)O)=C4C)c(C)c3C=C	none (no result: PKD1 kinase inh, ABCG2 block, ABCB1 inh, PHOSPHO1 inh, p47phox inh)
c1ccc(CCc2nn3c(-c4ccncc4)nnc3s2)cc1	none
COc1ccc(N(Cc2cc3cc(C)ccc3[nH]c2=O)C(C)=O)cc1	none (no result: HSV augment, PKD1 kinase inh, ABCG2 block, ABCB1 inh, p47phox inh)
CCc1ccc(N(C(=O)c2ccco2)C(C(=O)NC2CCCC2)c2ccco2)cc1 (stereo not drawn)	none (no result: PHOSPHO1 inh)
CCOC(=O)c1[nH]c2cc(OC)c(OC)cc2c1NC(=O)c1ccc2c(c1)OCO2	PHOSPHO1 inh 67.8
COc1cccc(/C=N/Nc2ccc(S(=O)(=O)O)cc2)c1O	PHOSPHO1 inh 92
COc1ccc(NS(=O)(=O)c2cccc3cccnc23)cc1	none
CCCn1c(O)c(N=NC(=O)CNC(=O)c2cccnc2)c2ccccc21	none (no result: HSV augment, PKD1 kinase inh, ABCG2 block, ABCB1 inh, p47phox inh)
COc1ccc(S(=O)(=O)N2CCN(c3ccccc3)CC2)cc1	PHOSPHO1 inh 60.1
O=C(CCCSc1nc2sc3c(c2c(=O)[nH]1)CCC3)NCCO	none
COc1ccc2nc(NC(=O)CS(=O)(=O)Cc3ccccc3)sc2c1	none
CCOC(=O)CCC(=O)Nc1ccc(S(=O)(=O)N2CCC(C)CC2)cc1	p47phox inh 31.0
COc1ccc(-c2n[nH]c(=S)o2)c(OC)c1	PHOSPHO1 inh 102.7
CCN(c1ccc(NC(=O)COC(=O)c2ccc(S(=O)(=O)N3CCCC3)cc2)cc1)C(C)C	PHOSPHO1 inh 104.3
c1ccc(CNc2nc(NCc3ccccc3)c3ccccc3n2)cc1	p47phox inh 88 (no result: PKD1 kinase inh, ABCG2 block, ABCB1 inh)
COc1cc(SC)ccc1C(=O)NCc1ccc(C)cc1	none
S=C(Nc1cccc2ccccc12)N1CCN(c2ncccn2)CC1	PHOSPHO1 inh 88.3
OCC[C@@H]1C[C@H](O)[C@@H](O)[C@]2(CCc3ccccc3O2)O1	none (no result: HSV augment, PKD1 kinase inh, ABCG2 block, ABCB1 inh, p47phox inh)
COc1cccc(/C=N/NC(=O)COc2cccc3cccnc23)c1O	none
COc1ccc(C(=O)CSc2ncn[nH]2)cc1OC	PHOSPHO1 inh 77
O=C1NC2(CCCCC2)C(=O)N1CCS(=O)(=O)Oc1ccc(Br)cc1	none
Cc1nn(-c2cccc(Cl)c2)c2nc(-c3ccncc3)cc(C(=O)N3CCOCC3)c12	none
c1ccc2c(c1)OCC(c1nn3c(Cn4nnc5ccccc54)nnc3s1)O2 (stereo not drawn)	PHOSPHO1 inh 62.4
O=C1C(=C2CCCCC2)SC(=S)N1Cc1ccco1	PHOSPHO1 inh 70
Cc1ccc([N+](=O)[O-])cc1N=C1C(=O)Nc2ccccc21	none (no result: HSV augment, PKD1 kinase inh, ABCG2 block, ABCB1 inh, p47phox inh)
COc1ccc2nc(SCC(=O)Nc3ccc4sc(C)nc4c3)c(C#N)cc2c1	none
CN(C)c1ccnc2c[cH-]cc12.[Fe].c1ccc(-[c-]2[c-](-c3ccccc3)[c-](-c3ccccc3)[c-](-c3ccccc3)[c-]2-c2ccccc2)cc1 (stereo not drawn)	p47phox inh 90 (no result: PKD1 kinase inh, ABCG2 block, ABCB1 inh)
Clc1cccc(-c2nnc3sc(-c4ccc5c(c4)OCO5)nn23)c1	PHOSPHO1 inh 75 (no result: HSV augment, PKD1 kinase inh, ABCG2 block, ABCB1 inh, p47phox inh)
COc1cc(CN(C)CC2CCCN(CCc3cccc(C(F)(F)F)c3)C2)ccc1O (stereo not drawn)	none (no result: HSV augment, PKD1 kinase inh, ABCG2 block, ABCB1 inh, p47phox inh)
c1ccc(CCn2nnnc2CN2CCCc3ccccc32)cc1	PHOSPHO1 inh 64.5
C=CCOc1ccc(C2/C(=C(\O)c3ccc4c(c3)CC(C)O4)C(=O)C(=O)N2CCN2CCOCC2)cc1OCC (stereo not drawn)	none (no result: HSV augment, PKD1 kinase inh, ABCG2 block, ABCB1 inh, p47phox inh)
O=C(Nc1cccc2ccccc12)N1CCN(c2ncccn2)CC1	none
CCCOc1ccc(N2C(=O)CC(N(CCc3ccc(OC)cc3)C(=O)c3ccccc3)C2=O)cc1 (stereo not drawn)	none (no result: PKD1 kinase inh, ABCG2 block, ABCB1 inh)
Cc1ccc(/C(CSc2nccn2-c2ncc(C(F)(F)F)cc2Cl)=N\O)cc1	p47phox inh active
CCCc1cc(=O)[nH]c(SCCCCN2C(=O)c3ccccc3C2=O)n1	PKD1 kinase inh 108.7
O=C(Cc1c[nH]c2ccccc12)Nc1ccccc1N1CCOCC1	none
CCCc1cc(=O)[nH]c(SCc2ccccc2)n1	none
Cc1cc(C)c2[nH]c(=S)cc(C)c2c1	PHOSPHO1 inh 104.3
CN(C)c1ccc(N2C(=NC(=O)CCC3CCCC3)SC3CS(=O)(=O)CC32)cc1 (stereo not drawn)	none (no result: HSV augment, PKD1 kinase inh, ABCG2 block, ABCB1 inh, p47phox inh)
Cn1c(CC(=O)Nc2ccc(Cl)c(Cl)c2)nnc1SCC(=O)N1CCN(c2ccccc2)CC1	none
COc1cccc(Cn2cnc3c(N)c(C)c(C)cc32)c1	none
Clc1ccccc1-c1nnc2sc(-c3ccc4c(c3)OCO4)nn12	PHOSPHO1 inh 79
COc1ccc(S(=O)(=O)C(C#N)c2nc3ccccc3nc2N2CCCC(C)C2)cc1 (stereo not drawn)	HSV augment 1.6
CCCCCNC(=O)CC1Nc2c3ccccc3nc(=S)n2C1=O (stereo not drawn)	PHOSPHO1 inh 65.1
Cc1csc(N2CCCC2=O)n1	none

Source: PubChem BioAssay
